Results as given in ChEMBL document CHEMBL1121762, “2-(Isoxazolylethenyl)phenoxypropanolamines: a new class of beta-receptor antagonists with antihypertensive activity” (1981).

Tests used:
Assay type in all cases: functional
Rattus norvegicus [1] = assay: Relative potency required for hypotensive activity in anesthetized rat
Summary of the method: (§1)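 Male Sprague-Dawley rats, 230-280 g, anesthetized with urethane 1.78 g/kg ip; groups of two to five. Compound given iv. Mean carotid arterial pressure recorded by transducer. ED20 = dose lowering mean carotid pressure by 20%; 95% confidence limits; relative potency versus labetalol (=1.0).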

Rattus norvegicus [2] = assay: Relative potency required for antihypertensive activity in spontaneous hypertensive rats after oral administration
Summary of the method: (§2)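 Male SH rats (Okamoto strain), 250-380 g, groups of four to eight, dosed orally. Systolic pressure by tail cuff at 35 °C ambient, before and 2 h after dosing. ED20 = dose lowering systolic pressure 20%, corrected for placebo controls; from log dose vs Δ% regression; relative potency vs labetalol (=1.0).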

Rattus norvegicus [3] = assay: Relative potency required for inhibition of isoproterenol-induced tachycardia in pithed rat after intravenous administration
Summary of the method: (§3)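 Male Sprague-Dawley rats, 200-240 g, anesthetized with amobarbital 120 mg/kg ip, pithed and ventilated via tracheal cannula; groups of two to five. Isoproterenol 0.1 μg/kg iv given before and 5 min after iv compound; heart rate by rate meter. ED50 = dose halving tachycardia; 95% confidence limits; relative potency vs labetalol (=1.0).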

Rattus norvegicus [4] = assay: Dose required for hypotensive activity in anesthetized rat after intravenous administration; summary of the method: as §1
Rattus norvegicus [5] = assay: Dose required for inhibition of isoproterenol-induced tachycardia in pithed rat after intravenous administration; summary of the method: as §3
Rattus norvegicus [6] = assay: Dose required for antihypertensive activity in spontaneous hypertensive rats after oral administration; summary of the method: as §2
Rattus norvegicus [7] = species: Rattus norvegicus; assay: Relative potency required for inhibition of L-phenylephrine-induced pressor response in pithed rats
Summary of the method: (§4)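 Pithed male Sprague-Dawley rats, 200-240 g, amobarbital 120 mg/kg ip, artificially ventilated; three to five per dose. l-Phenylephrine 1.47 μg/kg iv before and 5 min after iv compound; carotid pressure recorded. ED50 = dose halving phenylephrine pressor rise; 95% confidence limits; relative potency vs labetalol (=1.0).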

Rattus norvegicus [8] = assay: Dose required for inhibition of L-phenylephrine-induced pressor response in pithed rats after intravenous administration; summary of the method: as §4
Rattus norvegicus [9] = assay: Dose of compound required for hypotensive activity in anesthetized rat; summary of the method: as §1

Compound	Relative potency (Rattus norvegicus [1])	Relative potency (Rattus norvegicus [2])	Relative potency (Rattus norvegicus [3])	ED20 (Rattus norvegicus [4])	ED50 (Rattus norvegicus [5])	ED20 (Rattus norvegicus [6])	Relative potency (Rattus norvegicus [7])	ED50 (Rattus norvegicus [8])	ED20 (Rattus norvegicus [9])
COc1ccc(CCC(C)(C)NCC(O)COc2ccccc2/C=C/c2cc(C)no2)cc1 (stereo not given)	~5.2	~2.2	~0.7	~1 mg/kg	~0.215 mg/kg	~21.5 mg/kg	–	–	–
Cc1cc(/C=C/c2ccccc2OCC(O)CNC(C)CCc2ccc(O)cc2)on1 (stereo not given)	10.6	~1	12.7	0.49 mg/kg	0.011 mg/kg	~46.4 mg/kg	–	–	–
Cc1noc(/C=C/c2ccccc2OCC(O)CNC(C)(C)C)c1[N+](=O)[O-] (stereo not given)	~5.2	–	~2.1	~1 mg/kg	~0.0681 mg/kg	> 21.5 mg/kg	–	–	–
Cc1noc(/C=C/c2ccccc2OCC(O)CNC(C)(C)C)c1C (stereo not given)	~7.6	–	~6.5	~0.68 mg/kg	~0.0215 mg/kg	> 21.5 mg/kg	–	–	–
Cc1cc(/C=C/c2ccccc2OCC(O)CNC(C)CCc2ccccc2)on1 (stereo not given)	~5.2	~1	~3	~1 mg/kg	~0.0464 mg/kg	~46.4 mg/kg	–	–	–
COc1ccc(CC(C)NCC(O)COc2ccccc2/C=C/c2cc(C)no2)cc1OC (stereo not given)	~2.4	–	~3	~2.15 mg/kg	~0.464 mg/kg	> 21.5 mg/kg	–	–	–
Cc1cc(/C=C/c2ccccc2OCC(O)CNC(C)C)on1 (stereo not given)	8	–	23.3	~0.65 mg/kg	0.006 mg/kg	> 21.5 mg/kg	–	–	–
Cc1noc(/C=C/c2ccccc2OCC(O)CNC(C)(C)C)c1Cl (stereo not given)	~5.2	–	10	~1 mg/kg	0.014 mg/kg	> 21.5 mg/kg	–	–	–
Cc1cc(/C=C/c2ccccc2OCC(O)CNC(C)(C)CCc2ccc(O)cc2)on1 (stereo not given)	~5.2	~2.2	~6.5	~1 mg/kg	~0.0215 mg/kg	~21.5 mg/kg	–	–	–
Cc1cc(/C=C/c2ccccc2OCC(O)CNC2CC2)on1 (stereo not given)	~3.5	~2.2	15.4	~1.47 mg/kg	0.0091 mg/kg	~21.5 mg/kg	0.8	0.63 mg/kg	–
CC(C)NCC(O)COc1ccccc1/C=C/c1cc(Cl)no1 (stereo not given)	7.6	–	3	–	0.0464 mg/kg	> 21.5 mg/kg	–	–	0.68 mg/kg
COCc1cc(/C=C/c2ccccc2OCC(O)CNC2CC2)on1 (stereo not given)	~5.2	~4.8	~14	~1 mg/kg	~0.01 mg/kg	~10 mg/kg	0.6	0.73 mg/kg	–
CCc1cc(/C=C/c2ccccc2OCC(O)CNC(C)C)on1.Cl (stereo not given)	12.7	5.1	~6.5	0.41 mg/kg	~0.0215 mg/kg	9.38 mg/kg	–	–	–
Cc1cc(/C=C/c2ccccc2OCC(O)CNC(C)(C)C)on1.Cl (stereo not given)	13	3.3	15.9	0.4 mg/kg	0.0088 mg/kg	14.5 mg/kg	3.9	0.12 mg/kg	–
Cc1cc(C=Cc2ccccc2OCC(O)CNC(C)(C)C)no1.Cl (stereo not given)	~2.4	~2.2	10.8	~2.15 mg/kg	0.013 mg/kg	~21.5 mg/kg	–	–	–
CCc1cc(/C=C/c2ccccc2OCC(O)CNC(C)(C)C)on1.Cl (stereo not given)	5.6	–	~6.5	0.93 mg/kg	~0.0215 mg/kg	> 21.5 mg/kg	–	–	–
COCc1cc(/C=C/c2ccccc2OCC(O)CNC(C)C)on1.Cl (stereo not given)	~5.2	2.6	21.9	~1 mg/kg	0.0064 mg/kg	18.2 mg/kg	0.8	0.61 mg/kg	–
COCc1cc(/C=C/c2ccccc2OCC(O)CNC(C)(C)C)on1.Cl (stereo not given)	~6.5	~2.2	18.9	~0.8 mg/kg	0.0074 mg/kg	~21.5 mg/kg	2.2	0.21 mg/kg	–
C#CC(C)(C)NCC(O)COc1ccccc1/C=C/c1cc(C)no1.Cl (stereo not given)	4.2	~1	~2.1	~1.25 mg/kg	~0.0681 mg/kg	~46.4 mg/kg	–	–	–
Cc1cc(/C=C/c2ccccc2OCC(O)CNC(C)C)no1.Cl (stereo not given)	~2.4	1	41.2	~2.15 mg/kg	0.0034 mg/kg	~46.4 mg/kg	–	–	–
CC(C)(C)NCC(O)COc1ccccc1/C=C/c1cc(C(C)(C)C)no1.Cl (stereo not given)	–	–	~6.5	> 1 mg/kg	~0.0215 mg/kg	> 46.4 mg/kg	–	–	–
CC(CCc1ccccc1)NCC(O)c1ccc(O)c(C(N)=O)c1 (stereo not given) [LABETALOL]	1	1	1	5.2 mg/kg	0.14 mg/kg	47.7 mg/kg	1	0.47 mg/kg	–
